Consider 5 compounds from ChEMBL document CHEMBL4732186, “Targeting the transmembrane domain 5 of latent membrane protein 1 using small molecule modulators” (Eur J Med Chem, 2021).

Data set [1] is described as follows: Inhibition of recombinant EpsteinBarr virus Transmembrane domain 5 of latent membrane protein 1 transformed into Escherichia coli FHK12 cells assessed as disruption of oligomerization by measuring ToxR transcription activity assay. Set-up: species or system human gammaherpesvirus 4.
The test system of the next data set is Escherichia coli. In words: Antibacterial activity against Escherichia coli FHK12. The class given is ADME, organism-based. An outline of the steps:
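FHK12 E. coli transformed by heat shock (42 °C, 90 s) with the ToxR7-TMD-5 plasmid. Grown in LB with 0.0025% arabinose and 30 µg/mL chloramphenicol plus a range of test-compound concentrations, shaken at 37 °C for 20 h, five replicate cultures. Growth read as OD at 600 nm.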

A short description of data set [2]: Binding affinity to EpsteinBarr virus Transmembrane domain 5 of latent membrane protein 1 assessed as dissociation constant by spectrofluorimetric analysis. Further details: species or system human gammaherpesvirus 4.
Data set [3] is described as follows: Apparent permeability in dog MDCK cells measured after 150 mins. The class given is ADME, cell-based, Canis lupus familiaris. In a few lines: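 MDCK cells (passage 20-35) seeded at 5×10^4 cells/well on 0.4 µm Transwell inserts and grown 4-5 days to confluence. Monolayers washed with HBSS pH 7.4 and equilibrated 30 min. Compound added apically or basolaterally; receiver side sampled at 150 min, then frozen and lyophilized. TEER checked afterward for monolayer integrity.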

The next data set concerns human gammaherpesvirus 4. In words: Potency index, ratio of IC50 of pentamidine to IC50 of compound for inhibition of recombinant EpsteinBarr virus Transmembrane domain 5 of latent membrane protein 1 transformed into FHK12 cells by ToxR assay. An outline of the steps:
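ToxR7-TMD-5 plasmid heat-shocked into FHK12 E. coli; cultures in LB with 0.0025% arabinose and 30 µg/mL chloramphenicol with graded compound concentrations, five replicates, shaken 37 °C for 20 h. Cells lysed with Z buffer/SDS, then ONPG (0.4% w/v) added; β-galactosidase followed at 405 nm for 20 min at 28 °C.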

Molecules are shown by their SMILES.

A word on the IC50: it is the concentration that inhibits the measured activity by half. As usually defined, the Kd is the free concentration of one partner at which half of the binding sites on the other are occupied at equilibrium, for simple one-to-one binding. In the case of `N=C(N)c1ccc(NCCCCCNc2ccc(C(=N)N)cc2)cc1`, the IC50 is 31.2 µM in data set [1] and over 200 µM in the data set with Escherichia coli. Also, the Kd in data set [2] was found to be 7.3 µM.
Turning to `N=C(N)c1ccc(NC(=O)CCCCC(=O)Nc2ccc(C(=N)N)cc2)cc1`, the IC50 in data set [1] is 42 µM; in the data set with Escherichia coli, over 200 µM. In addition, in data set [2], the Kd amounted to 8.9 µM.
For orientation: Papp means a coefficient for how fast a substance crosses the barrier. Take `N=C(N)c1ccc(NC(=O)CCCC(=O)Nc2ccc(C(=N)N)cc2)cc1`: the IC50 was determined as 0.6 µM in data set [1] and 56.4 µM with Escherichia coli. Besides, the Kd in data set [2] turned out to be 2.6 µM. Besides, in data set [3], the Papp at 2.5 h was found to be 4.28 ×10⁻⁶ cm/s. Also, the Ratio IC50 in the data set with human gammaherpesvirus 4 stood at 15.
With `N=C(N)c1ccc(NC(=O)CCC(=O)Nc2ccc(C(=N)N)cc2)cc1`, the figures for the IC50 (in data set [1]; in the data set with Escherichia coli) were 112 µM and over 200 µM, respectively. Moreover, in data set [2], the Kd came to 13.5 µM.
Consider `N=C(N)c1ccc(C(=O)NCCCNC(=O)c2ccc(C(=N)N)cc2)cc1`, for which the IC50 (in data set [1]; with Escherichia coli) was over 200 µM throughout. Besides, the Papp at 2.5 h in data set [3] was found to be 1.07 ×10⁻⁶ cm/s.
